In ChEMBL document CHEMBL4196014, “Highly convergent synthesis and antiviral activity of (E)-but-2-enyl nucleoside phosphonoamidates” (Eur J Med Chem, 2018):
Calls of active or inactive are those of the source. The rule behind the calls is not given here.

Columns and labels:
Human betaherpesvirus 5 [1] = test: Antiviral activity against Human cytomegalovirus AD169 infected in HEL cells assessed as reduction in viral cytopathic effect; format: functional, organism-based; conditions: Human betaherpesvirus 5, AD169, HEL
How it was run: (§1)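 Confluent cell monolayers were infected with 100 CCID50 of virus (1 CCID50 is the dose infecting 50% of cultures) with test compound at varying concentrations (100, 20, … μM). CPE was scored once it was complete in untreated infected controls.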

Human betaherpesvirus 5 [2] = test: Antiviral activity against Human cytomegalovirus Davis infected in HEL cells assessed as reduction in viral cytopathic effect; format: functional, organism-based; conditions: Human betaherpesvirus 5, Davis; how it was run: as §1
Human alphaherpesvirus 3 [3] = test: Antiviral activity against Varicella zoster virus Oka infected in HEL cells assessed as reduction in viral plaque formation; format: functional, organism-based; conditions: Human alphaherpesvirus 3, strain Oka vaccine
How it was run: (§2)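 Confluent cultures were inoculated with 20 PFU of virus with compound at varying concentrations (100, 20, … μM). Plaques were counted once plaque formation was complete in untreated infected controls.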

Human alphaherpesvirus 3 [4] = test: Antiviral activity against thymidine kinase deficient Varicella zoster virus 07/1 infected in HEL cells assessed as reduction in viral plaque formation; format: functional, organism-based; conditions: Human alphaherpesvirus 3, 07/1, HEL; how it was run: as §2
[5] = Cytotoxicity against HEL cells assessed as alteration of cell morphology by microscopic method; format: cell-based; conditions: human
How it was run: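 MCC is the lowest compound concentration giving a microscopically visible alteration of cell morphology.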

HEL = test: Cytostatic activity against HEL cells after 3 days by Coulter counting method; format: cell-based; conditions: human, 72 h
How it was run: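 HEL cells were seeded at 5 × 10^3 cells/well and grown for 24 h, then given medium with graded compound concentrations. After 3 days at 37 °C, cells were counted with a Coulter counter.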

Human alphaherpesvirus 1 [6] = test: Antiviral activity against Human simplex virus 1 KOS infected in HEL cells assessed as reduction in viral cytopathic effect; format: functional, organism-based; conditions: Human alphaherpesvirus 1, KOS; how it was run: as §1
Human alphaherpesvirus 1 [7] = test: Antiviral activity against thymidine kinase deficient acyclovir-resistant Human simplex virus 1 KOS infected in HEL cells assessed as reduction in viral cytopathic effect; format: functional, organism-based; conditions: Human alphaherpesvirus 1, KOS; how it was run: as §1
Human alphaherpesvirus 2 = test: Antiviral activity against Human simplex virus 2 G infected in HEL cells assessed as reduction in viral cytopathic effect; format: functional, organism-based; conditions: Human alphaherpesvirus 2, strain G; how it was run: as §1
Vaccinia virus = test: Antiviral activity against Vaccinia virus infected in HEL cells assessed as reduction in viral cytopathic effect; format: functional, organism-based; conditions: Orthopoxvirus vaccinia; how it was run: as §1
Human respirovirus 3 = test: Antiviral activity against Human parainfluenza virus 3 infected in African green monkey Vero cells assessed as reduction in viral cytopathic effect; format: functional, organism-based; how it was run: as §1
[8] = tested on: Mammalian orthoreovirus 1; test: Antiviral activity against Reovirus-1 infected in African green monkey Vero cells assessed as reduction in viral cytopathic effect; format: functional, organism-based; how it was run: as §1
Sindbis virus = test: Antiviral activity against Sindbis virus infected in African green monkey Vero cells assessed as reduction in viral cytopathic effect; format: functional, organism-based; how it was run: as §1
Coxsackievirus B4 [9] = test: Antiviral activity against Coxsackievirus B4 infected in African green monkey Vero cells assessed as reduction in viral cytopathic effect; format: functional, organism-based; how it was run: as §1
[10] = tested on: Vesicular stomatitis virus; test: Antiviral activity against Vesicular stomatitis virus infected in human HeLa cells assessed as reduction in viral cytopathic effect; format: functional, organism-based; how it was run: as §1
Coxsackievirus B4 [11] = test: Antiviral activity against Human coxsackievirus B4 infected in human HeLa cells assessed as reduction in viral cytopathic effect; format: functional, organism-based; how it was run: as §1
[12] = tested on: Respiratory syncytial virus; test: Antiviral activity against Respiratory syncytial virus infected in human HeLa cells assessed as reduction in viral cytopathic effect; format: functional, organism-based; how it was run: as §1
Influenza A virus = test: Antiviral activity against Influenza A virus (H1N1) infected in MDCK cells assessed as reduction in viral cytopathic effect; format: functional, organism-based
How it was run: (§3)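 Nearly confluent MDCK cultures were infected with 100 CCID50 of virus with compound at varying concentrations (100, 20, … μM). CPE was scored when complete in untreated infected controls.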

Influenza A virus H3N2 = test: Antiviral activity against Influenza A virus H3N2 infected in MDCK cells assessed as reduction in viral cytopathic effect; format: functional, organism-based; how it was run: as §3
Influenza B virus = test: Antiviral activity against Influenza B virus infected in MDCK cells assessed as reduction in viral cytopathic effect; format: functional, organism-based; how it was run: as §3
[13] = tested on: Human immunodeficiency virus 1; test: Antiviral activity against Human immunodeficiency virus 1 LAV1 infected in primary human PBM cells after 6 days by reverse transcriptase activity-based assay; format: functional, organism-based
[14] = Selectivity index, ratio of CC50 for HEL cells to EC50 for Varicella zoster virus Oka infected in HEL cells; format: toxicity, cell-based; conditions: human, read-out: Ratio CC50/EC50
How it was run: (§4)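 SI is CC50 divided by EC50. CC50 comes from the 3-day HEL Coulter-counter growth assay. EC50 comes from the VZV plaque-reduction assay (20 PFU inoculum).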

[15] = Selectivity index, ratio of CC50 for HEL cells to EC50 for thymidine kinase deficient Varicella zoster virus 07/1 infected in HEL cells; format: toxicity, cell-based; conditions: human, read-out: Ratio CC50/EC50; how it was run: as §4
Human coronavirus 229E = test: Antiviral activity against Human coronavirus 229E infected in HEL cells assessed as reduction in viral cytopathic effect; format: functional, organism-based; how it was run: as §1

SMILES	EC50 (Human betaherpesvirus 5 [1])	EC50 (Human betaherpesvirus 5 [2])	EC50 (Human alphaherpesvirus 3 [3])	EC50 (Human alphaherpesvirus 3 [4])	MCC [5]	CC50 (HEL)	EC50 (Human alphaherpesvirus 1 [6])	EC50 (Human alphaherpesvirus 1 [7])	EC50 (Human alphaherpesvirus 2)	EC50 (Vaccinia virus)	Activity (Human respirovirus 3)	Activity [8]	Activity (Sindbis virus)	Activity (Coxsackievirus B4 [9])	Activity [10]	Activity (Coxsackievirus B4 [11])	Activity [12]	Activity (Influenza A virus)	Activity (Influenza A virus H3N2)	Activity (Influenza B virus)	further results
CCCCCCCCCCCCCCCOCCCOP(=O)(O)C/C=C/Cn1cc(C)c(=O)[nH]c1=O	> 39 µM	13.5 µM	19.4 µM	20.5 µM	184 µM	76 µM	> 37 µM	> 37 µM	> 37 µM	> 37 µM	inactive	inactive	inactive	inactive	inactive	inactive	inactive	inactive	inactive	inactive	Activity [13]: inactive
O=c1[nH]c(=O)n([C@H]2C[C@H](O)[C@@H](CO)O2)cc1/C=C/Br [BRIVUDINE]	–	–	–	≥ 93.8 µM	> 300 µM	> 300 µM	0.081 µM	420 µM	169 µM	10.8 µM	–	–	–	–	–	–	–	–	–	–	selectivity ratio [14]: > 21400; selectivity ratio [15]: > 3
C[C@H](NP(=O)(C/C=C/Cn1cc(F)c(=O)[nH]c1=O)Oc1ccccc1)C(=O)OCc1ccccc1 (some centres not stated)	> 20 µM	> 20 µM	> 100 µM	> 100 µM	≥ 100 µM	–	> 100 µM	79 µM	> 100 µM	> 100 µM	inactive	inactive	inactive	inactive	inactive	inactive	inactive	inactive	inactive	inactive	EC50 (Human coronavirus 229E): 45 µM; Activity [13]: inactive
Nc1nc(O)c2ncn(COC(CO)CO)c2n1 [GANCICLOVIR]	5.63 µM	4.05 µM	–	–	≥ 350 µM	> 350 µM	–	–	–	–	–	–	–	–	–	–	–	–	–	–	–
Cc1cn(C/C=C/CP(=O)(OCOC(=O)C(C)C)OCOC(=O)C(C)C)c(=O)[nH]c1=O	102 µM	83 µM	1.26 µM	0.45 µM	> 200 µM	36 µM	4.2 µM	2.8 µM	6.1 µM	> 200 µM	inactive	inactive	inactive	inactive	inactive	inactive	inactive	inactive	inactive	inactive	selectivity ratio [14]: 29; selectivity ratio [15]: 80; Activity [13]: inactive
Nc1nc2c(ncn2COCCO)c(=O)[nH]1 [ACYCLOVIR]	–	–	–	–	> 440 µM	> 440 µM	1.2 µM	94 µM	0.7 µM	> 250 µM	–	–	–	–	–	–	–	–	–	–	–
C[C@H](NP(=O)(C/C=C/Cn1cc(Cl)c(=O)[nH]c1=O)Oc1ccccc1)C(=O)OCc1ccccc1 (some centres not stated)	> 20 µM	> 20 µM	44.7 µM	20 µM	≥ 100 µM	–	43 µM	24 µM	40 µM	> 100 µM	inactive	inactive	inactive	inactive	inactive	inactive	inactive	inactive	inactive	inactive	EC50 (Human coronavirus 229E): 8.9 µM; Activity [13]: inactive
Cc1cn(C/C=C/CP(=O)(OCOC(=O)C(C)(C)C)OCOC(=O)C(C)(C)C)c(=O)[nH]c1=O	> 41 µM	> 41 µM	1.91 µM	0.43 µM	≥ 100 µM	36.4 µM	–	–	6.5 µM	30.7 µM	inactive	inactive	inactive	inactive	inactive	inactive	inactive	inactive	inactive	inactive	selectivity ratio [14]: 19; selectivity ratio [15]: 85; Activity [13]: inactive
Nc1ccn(C[C@@H](CO)OCP(=O)(O)O)c(=O)n1 [CIDOFOVIR]	–	–	–	–	> 300 µM	> 300 µM	6.5 µM	4.6 µM	4.1 µM	21.3 µM	–	–	–	–	–	–	–	–	–	–	–
CCCCCCCCCCCCCCCOCCCOP(=O)(C/C=C/Cn1cc(C)c(=O)[nH]c1=O)OCOC(=O)OC(C)C (configuration not stated)	> 6 µM	> 6 µM	> 6 µM	> 6 µM	30 µM	14.7 µM	> 152 µM	> 152 µM	> 152 µM	–	inactive	inactive	inactive	inactive	inactive	inactive	inactive	inactive	inactive	inactive	Activity [13]: inactive
